{"source": "ChEMBL document CHEMBL4354843", "about": "“Structure-Based Design of a Potent and Selective Covalent Inhibitor for SRC Kinase That Targets a P-Loop Cysteine” (J Med Chem, 2020)", "key": {"Mus musculus": {"tested_on": "Mus musculus", "test": "In vivo inhibition of SRC in C57B6 mouse assessed as blocking of SRC pulldown at 5 mg/kg, ip measured after 2 to 4 hrs by Western blot analysis", "assay_type": "functional, organism-based", "in_short": "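Adult C57B6 mice, n = 2 per condition. Three intraperitoneal doses of 5 mg/kg, given every 12 h; vehicle is 5% DMSO/95% D5W. Spleens harvested 2 or 4 h after the last dose, homogenized and lysed in M-PER with protease/phosphatase inhibitors. Lysate incubated with 1 μM biotinylated probe TL13-68 overnight at 4 °C, streptavidin pulldown, SRC detected by Western blot.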"}, "[1]": {"target": "Mitotic checkpoint serine/threonine-protein kinase BUB1 (Homo sapiens) (UniProt O43683)", "test": "Binding affinity to wild-type human partial length BUB1 (Q724 to K1085 residues) expressed in mammalian expression system assessed as residual binding level at 1 uM by Kinomescan method relative to control", "in_short": "(§1)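 KinomeScan, an active site-directed competition binding panel of 468 kinases. The test compound was at 1 μM. The readout is remaining kinase binding as a percentage of the DMSO control. Scores above 35% were treated as weak binding and not listed.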"}, "[2]": {"target": "Mitogen-activated protein kinase kinase kinase kinase 5 (Homo sapiens) (UniProt Q9Y4K4)", "test": "Binding affinity to wild-type human partial length MAP4K5 (M1 to P297 residues) expressed in bacterial expression system assessed as residual binding level at 1 uM by Kinomescan method relative to control"}, "[3]": {"target": "Ribosomal protein S6 kinase alpha-6 (Homo sapiens) (UniProt Q9UK32)", "sequence (Q9UK32 whole entry, the tested form may be a part)": "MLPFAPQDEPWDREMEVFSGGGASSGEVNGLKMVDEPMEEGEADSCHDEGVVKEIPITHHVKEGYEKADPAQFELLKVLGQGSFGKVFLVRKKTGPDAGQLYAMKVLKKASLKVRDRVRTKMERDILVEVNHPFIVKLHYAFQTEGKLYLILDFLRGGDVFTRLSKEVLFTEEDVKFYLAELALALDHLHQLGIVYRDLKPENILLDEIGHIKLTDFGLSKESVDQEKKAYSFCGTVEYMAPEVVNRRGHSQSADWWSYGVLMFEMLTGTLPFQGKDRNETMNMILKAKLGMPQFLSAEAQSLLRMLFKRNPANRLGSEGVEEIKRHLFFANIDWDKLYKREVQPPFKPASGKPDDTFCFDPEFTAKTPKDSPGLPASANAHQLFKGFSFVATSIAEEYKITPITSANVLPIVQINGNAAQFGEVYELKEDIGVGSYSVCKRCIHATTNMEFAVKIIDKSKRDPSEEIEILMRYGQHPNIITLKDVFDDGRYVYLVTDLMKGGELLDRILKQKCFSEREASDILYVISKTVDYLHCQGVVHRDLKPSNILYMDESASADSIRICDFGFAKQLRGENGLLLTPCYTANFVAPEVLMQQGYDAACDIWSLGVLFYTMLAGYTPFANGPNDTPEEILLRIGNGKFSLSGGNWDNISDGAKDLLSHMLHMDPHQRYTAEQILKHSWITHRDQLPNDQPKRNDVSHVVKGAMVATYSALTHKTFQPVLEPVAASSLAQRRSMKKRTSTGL", "test": "Binding affinity to wild-type human partial length C-terminal RSK4 kinase domain 2 (I401 to Y711 residues) expressed in bacterial expression system assessed as residual binding level at 1 uM by Kinomescan method relative to control", "in_short": "as §1"}, "[4]": {"tested_on": "Tyrosine-protein kinase ABL1 (Homo sapiens), P00519 [Y253F]", "test": "Binding affinity to human phosphorylated ABL1 Y253F mutant (S229 to K512 residues) expressed in mammalian expression system assessed as residual binding level at 1 uM by Kinomescan method relative to control", "in_short": "(§2)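 Active-site-directed KinomeScan competition binding panel covering 468 kinases, compound tested at 1 μM. Each readout is the kinase signal remaining with compound, expressed as a percentage of the DMSO control. […]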"}, "[5]": {"target": "Mitogen-activated protein kinase kinase kinase 6 (Homo sapiens) (UniProt O95382)", "test": "Binding affinity to wild-type human partial length ASK2 (M278 to R972 residues) expressed in mammalian expression system assessed as residual binding level at 1 uM by Kinomescan method relative to control", "in_short": "as §1"}, "[6]": {"target": "Insulin receptor-related protein (Homo sapiens) (UniProt P14616)", "test": "Binding affinity to wild-type human partial length INSRR (R950 to E1278 residues) expressed in bacterial expression system assessed as residual binding level at 1 uM by Kinomescan method relative to control"}, "[7]": {"target": "Bone morphogenetic protein receptor type-1A (Homo sapiens) (UniProt P36894)", "test": "Binding affinity to wild-type human partial length BMPR1A (Q214 to I532 residues) expressed in bacterial expression system assessed as residual binding level at 1 uM by Kinomescan method relative to control"}, "[8]": {"target": "Rho-associated protein kinase 1 (Homo sapiens) (UniProt Q13464)", "test": "Binding affinity to wild-type human partial length ROCK1 (M1 to R415 residues) expressed in mammalian expression system assessed as residual binding level at 1 uM by Kinomescan method relative to control"}, "[9]": {"target": "Serine/threonine-protein kinase MRCK alpha (Homo sapiens) (UniProt Q5VT25)", "test": "Binding affinity to wild-type human partial length MRCKA (L57 to V418 residues) expressed in bacterial expression system assessed as residual binding level at 1 uM by Kinomescan method relative to control"}, "[10]": {"tested_on": "Phosphatidylinositol 4,5-bisphosphate 3-kinase catalytic subunit alpha isoform (Homo sapiens), P42336 [E545K]", "test": "Binding affinity to human partial length PIK3CA E545K mutant (R108 to N1068 residues) expressed in mammalian expression system assessed as residual binding level at 1 uM by Kinomescan method relative to control", "in_short": "(§3)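 KinomeScan active site-directed competition binding panel (468 kinases), compound tested at 1 μM. Result expressed as remaining kinase signal versus DMSO control (percent of control).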"}, "[11]": {"target": "LIM domain kinase 1 (Homo sapiens) (UniProt P53667)", "sequence (P53667 whole entry, looked up, the tested form may be a part)": "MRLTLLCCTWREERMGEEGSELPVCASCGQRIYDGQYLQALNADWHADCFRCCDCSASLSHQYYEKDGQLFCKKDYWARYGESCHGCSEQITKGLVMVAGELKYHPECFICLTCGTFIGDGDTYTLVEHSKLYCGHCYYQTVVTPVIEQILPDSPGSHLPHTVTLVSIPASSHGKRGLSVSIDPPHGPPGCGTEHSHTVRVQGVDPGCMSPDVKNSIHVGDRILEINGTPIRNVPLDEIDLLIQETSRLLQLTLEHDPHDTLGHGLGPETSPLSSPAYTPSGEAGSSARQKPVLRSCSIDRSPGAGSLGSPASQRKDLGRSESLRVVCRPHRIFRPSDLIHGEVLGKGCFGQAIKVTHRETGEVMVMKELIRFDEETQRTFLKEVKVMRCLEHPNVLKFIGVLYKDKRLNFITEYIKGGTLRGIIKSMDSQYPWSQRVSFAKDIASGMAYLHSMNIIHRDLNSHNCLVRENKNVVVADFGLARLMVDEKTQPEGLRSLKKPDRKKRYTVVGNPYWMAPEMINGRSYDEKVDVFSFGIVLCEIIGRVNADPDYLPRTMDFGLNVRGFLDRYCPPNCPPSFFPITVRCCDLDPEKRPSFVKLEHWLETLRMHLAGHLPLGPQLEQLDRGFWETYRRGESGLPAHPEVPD", "test": "Binding affinity to wild-type human full length LIMK1 (M1 to D647 residues) expressed in bacterial expression system assessed as residual binding level at 1 uM by Kinomescan method relative to control", "in_short": "as §2"}, "[12]": {"target": "Serine/threonine-protein kinase/endoribonuclease IRE1 (Homo sapiens) (UniProt O75460)", "sequence (O75460 19-977 limits assumed)": "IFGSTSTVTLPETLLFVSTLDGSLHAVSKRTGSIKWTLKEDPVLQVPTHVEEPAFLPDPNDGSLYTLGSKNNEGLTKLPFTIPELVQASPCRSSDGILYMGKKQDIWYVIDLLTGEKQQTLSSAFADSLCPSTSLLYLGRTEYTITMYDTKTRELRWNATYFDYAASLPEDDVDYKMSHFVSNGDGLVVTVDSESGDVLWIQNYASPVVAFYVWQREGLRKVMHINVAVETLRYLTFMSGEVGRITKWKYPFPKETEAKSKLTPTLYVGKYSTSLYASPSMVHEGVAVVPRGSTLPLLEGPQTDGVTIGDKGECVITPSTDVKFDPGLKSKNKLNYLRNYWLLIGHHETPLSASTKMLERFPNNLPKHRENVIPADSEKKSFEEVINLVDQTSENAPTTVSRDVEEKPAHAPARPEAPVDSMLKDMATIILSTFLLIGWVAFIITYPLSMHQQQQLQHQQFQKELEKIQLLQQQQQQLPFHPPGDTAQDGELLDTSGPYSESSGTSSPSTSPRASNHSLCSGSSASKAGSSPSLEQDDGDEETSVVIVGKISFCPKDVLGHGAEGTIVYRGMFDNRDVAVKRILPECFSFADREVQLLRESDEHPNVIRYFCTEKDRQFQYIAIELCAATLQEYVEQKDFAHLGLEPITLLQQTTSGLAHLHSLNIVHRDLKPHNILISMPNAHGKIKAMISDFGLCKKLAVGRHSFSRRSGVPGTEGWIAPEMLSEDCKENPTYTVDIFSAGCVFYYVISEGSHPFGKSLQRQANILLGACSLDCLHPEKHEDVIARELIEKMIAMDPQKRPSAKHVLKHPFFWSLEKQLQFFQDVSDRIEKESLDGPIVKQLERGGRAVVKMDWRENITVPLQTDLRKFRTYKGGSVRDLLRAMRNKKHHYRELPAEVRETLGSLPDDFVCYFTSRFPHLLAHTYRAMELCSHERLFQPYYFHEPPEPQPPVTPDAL", "test": "Binding affinity to wild-type human partial length ERN1 (S551 to E852 residues) expressed in mammalian expression system assessed as residual binding level at 1 uM by Kinomescan method relative to control", "in_short": "(§4)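 Active-site-directed competition binding panel of 468 kinases (KinomeScan), compound at 1 μM. The read-out is kinase remaining bound, given as a percentage of the DMSO control. […]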"}, "[13]": {"target": "Bone morphogenetic protein receptor type-1B (Homo sapiens) (UniProt O00238)", "test": "Binding affinity to wild-type human partial length BMPR1B (D178 to L502 residues) expressed in mammalian expression system assessed as residual binding level at 1 uM by Kinomescan method relative to control"}, "[14]": {"target": "TGF-beta receptor type-1 (Homo sapiens) (UniProt P36897)", "sequence (P36897 whole entry, the tested form may be a part)": "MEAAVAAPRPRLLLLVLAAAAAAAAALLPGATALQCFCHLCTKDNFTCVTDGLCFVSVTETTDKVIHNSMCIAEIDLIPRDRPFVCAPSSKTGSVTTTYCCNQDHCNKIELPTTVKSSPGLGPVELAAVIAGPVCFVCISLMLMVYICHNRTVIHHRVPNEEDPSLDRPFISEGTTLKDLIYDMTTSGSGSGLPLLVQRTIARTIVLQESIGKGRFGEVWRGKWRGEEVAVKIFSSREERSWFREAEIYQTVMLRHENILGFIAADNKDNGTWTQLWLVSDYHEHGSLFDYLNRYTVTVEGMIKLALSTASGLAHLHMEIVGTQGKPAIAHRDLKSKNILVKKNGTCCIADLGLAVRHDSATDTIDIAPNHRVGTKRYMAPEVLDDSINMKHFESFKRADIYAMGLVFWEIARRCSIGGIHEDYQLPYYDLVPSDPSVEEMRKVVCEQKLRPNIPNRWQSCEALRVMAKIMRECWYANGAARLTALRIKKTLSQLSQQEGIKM", "test": "Binding affinity to wild-type human partial length TGFBR1 (D179 to M503 residues) expressed in bacterial expression system assessed as residual binding level at 1 uM by Kinomescan method relative to control"}, "[15]": {"target": "Microtubule-associated serine/threonine-protein kinase 1 (Homo sapiens) (UniProt Q9Y2H9)", "sequence (Q9Y2H9 whole entry, looked up, the tested form may be a part)": "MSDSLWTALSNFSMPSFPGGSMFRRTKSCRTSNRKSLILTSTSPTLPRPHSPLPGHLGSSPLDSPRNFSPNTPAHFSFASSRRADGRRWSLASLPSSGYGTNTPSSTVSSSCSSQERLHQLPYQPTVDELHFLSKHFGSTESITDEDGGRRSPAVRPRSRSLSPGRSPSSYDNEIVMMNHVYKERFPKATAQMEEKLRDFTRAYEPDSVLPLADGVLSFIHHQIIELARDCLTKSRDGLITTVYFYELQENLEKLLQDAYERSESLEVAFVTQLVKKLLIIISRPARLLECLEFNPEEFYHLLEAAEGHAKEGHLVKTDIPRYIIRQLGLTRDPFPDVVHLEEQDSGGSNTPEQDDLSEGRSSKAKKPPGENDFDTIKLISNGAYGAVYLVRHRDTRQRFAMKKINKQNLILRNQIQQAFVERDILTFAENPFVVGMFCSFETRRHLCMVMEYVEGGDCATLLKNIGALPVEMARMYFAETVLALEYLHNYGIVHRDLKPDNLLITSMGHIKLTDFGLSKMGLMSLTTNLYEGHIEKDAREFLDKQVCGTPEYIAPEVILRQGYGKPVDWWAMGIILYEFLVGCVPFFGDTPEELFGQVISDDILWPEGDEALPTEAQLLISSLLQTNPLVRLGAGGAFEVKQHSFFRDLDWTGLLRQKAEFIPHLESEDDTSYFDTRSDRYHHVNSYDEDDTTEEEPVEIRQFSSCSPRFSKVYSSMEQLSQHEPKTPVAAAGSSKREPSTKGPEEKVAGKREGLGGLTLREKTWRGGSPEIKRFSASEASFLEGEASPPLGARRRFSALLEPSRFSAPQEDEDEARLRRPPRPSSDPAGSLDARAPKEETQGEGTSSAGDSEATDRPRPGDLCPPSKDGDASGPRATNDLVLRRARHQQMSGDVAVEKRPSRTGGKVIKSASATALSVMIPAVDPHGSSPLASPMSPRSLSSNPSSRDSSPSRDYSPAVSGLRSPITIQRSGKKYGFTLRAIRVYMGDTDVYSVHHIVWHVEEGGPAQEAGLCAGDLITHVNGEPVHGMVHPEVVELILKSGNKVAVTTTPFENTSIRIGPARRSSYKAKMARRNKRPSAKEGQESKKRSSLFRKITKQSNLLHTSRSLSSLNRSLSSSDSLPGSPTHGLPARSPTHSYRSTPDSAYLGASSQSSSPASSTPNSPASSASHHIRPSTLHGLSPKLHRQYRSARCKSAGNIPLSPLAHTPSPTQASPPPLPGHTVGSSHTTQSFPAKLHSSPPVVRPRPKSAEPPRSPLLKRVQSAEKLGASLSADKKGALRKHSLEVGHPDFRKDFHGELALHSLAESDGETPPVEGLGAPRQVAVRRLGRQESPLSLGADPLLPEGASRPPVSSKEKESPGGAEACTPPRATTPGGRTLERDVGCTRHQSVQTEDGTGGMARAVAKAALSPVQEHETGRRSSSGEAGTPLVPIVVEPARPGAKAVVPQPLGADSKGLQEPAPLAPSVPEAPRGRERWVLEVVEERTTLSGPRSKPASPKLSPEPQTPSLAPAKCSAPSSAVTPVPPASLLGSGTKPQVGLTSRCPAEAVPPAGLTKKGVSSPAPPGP", "test": "Binding affinity to wild-type human partial length MAST1 (S346 to V730 residues) expressed in mammalian expression system assessed as residual binding level at 1 uM by Kinomescan method relative to control", "in_short": "as §4"}, "[16]": {"target": "Testis-specific serine/threonine-protein kinase 1 (Homo sapiens) (UniProt Q9BXA7)", "test": "Binding affinity to wild-type human full length TSSK1B (M1 to Q367 residues) expressed in bacterial expression system assessed as residual binding level at 1 uM by Kinomescan method relative to control", "in_short": "as §1"}, "[17]": {"target": "Interleukin-1 receptor-associated kinase 3 (Homo sapiens) (UniProt Q9Y616)", "sequence (Q9Y616 whole entry, the tested form may be a part)": "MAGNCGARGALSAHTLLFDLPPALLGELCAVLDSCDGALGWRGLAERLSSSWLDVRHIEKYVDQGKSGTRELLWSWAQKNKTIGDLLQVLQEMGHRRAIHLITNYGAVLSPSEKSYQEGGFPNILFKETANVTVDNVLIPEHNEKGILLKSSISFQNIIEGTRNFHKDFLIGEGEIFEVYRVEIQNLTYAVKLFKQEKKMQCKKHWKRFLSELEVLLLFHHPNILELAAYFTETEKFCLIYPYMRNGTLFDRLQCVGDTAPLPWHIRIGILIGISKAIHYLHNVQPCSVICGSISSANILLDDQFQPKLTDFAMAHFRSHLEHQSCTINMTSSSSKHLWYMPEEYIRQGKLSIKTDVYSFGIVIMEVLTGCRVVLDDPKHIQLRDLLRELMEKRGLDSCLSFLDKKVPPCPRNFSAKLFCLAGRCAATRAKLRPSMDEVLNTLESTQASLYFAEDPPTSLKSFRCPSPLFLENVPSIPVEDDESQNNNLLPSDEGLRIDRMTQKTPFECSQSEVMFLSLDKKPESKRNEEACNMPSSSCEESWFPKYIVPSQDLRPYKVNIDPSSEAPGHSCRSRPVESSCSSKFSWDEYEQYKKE", "test": "Binding affinity to wild-type human partial length IRAK3 (V147 to E596 residues) expressed in bacterial expression system assessed as residual binding level at 1 uM by Kinomescan method relative to control"}, "[18]": {"tested_on": "Tyrosine-protein kinase ABL1 (Homo sapiens), P00519 [Q252H]", "test": "Binding affinity to human phosphorylated ABL1 Q252H mutant expressed in mammalian expression system assessed as residual binding level at 1 uM by Kinomescan method relative to control", "in_short": "as §2"}, "[19]": {"tested_on": "Mast/stem cell growth factor receptor Kit (Homo sapiens), P10721 [D816V]", "test": "Binding affinity to human partial length KIT D816V mutant (I571 to D952 residues) expressed in bacterial expression system assessed as residual binding level at 1 uM by Kinomescan method relative to control", "in_short": "as §3"}}, "note": "Activity calls are given as the source filed them. No cut-off for these calls is given here."}
{"smiles": "C=CC(=O)Nc1ccccc1Nc1nc(Nc2ccc(N3CCN(C)CC3)cc2)ncc1C(=O)Nc1c(C)cccc1Cl", "values": [{"measurement": "inhibition", "setting": "Mus musculus", "value": "Active"}, {"measurement": "Activity", "setting": "[1]", "value": 88, "unit": "%"}, {"measurement": "Activity", "setting": "[2]", "value": 100, "unit": "%"}, {"measurement": "Activity", "setting": "[3]", "value": 96, "unit": "%"}, {"measurement": "Activity", "setting": "[4]", "value": 0.1, "unit": "%"}, {"measurement": "Activity", "setting": "[5]", "value": 64, "unit": "%"}, {"measurement": "Activity", "setting": "[6]", "value": 100, "unit": "%"}, {"measurement": "Activity", "setting": "[7]", "value": 100, "unit": "%"}, {"measurement": "Activity", "setting": "[8]", "value": 100, "unit": "%"}, {"measurement": "Activity", "setting": "[9]", "value": 100, "unit": "%"}, {"measurement": "Activity", "setting": "[10]", "value": 79, "unit": "%"}, {"measurement": "Activity", "setting": "[11]", "value": 100, "unit": "%"}, {"measurement": "Activity", "setting": "[12]", "value": 98, "unit": "%"}, {"measurement": "Activity", "setting": "[13]", "value": 100, "unit": "%"}, {"measurement": "Activity", "setting": "[14]", "value": 100, "unit": "%"}, {"measurement": "Activity", "setting": "[15]", "value": 82, "unit": "%"}, {"measurement": "Activity", "setting": "[16]", "value": 86, "unit": "%"}, {"measurement": "Activity", "setting": "[17]", "value": 100, "unit": "%"}, {"measurement": "Activity", "setting": "[18]", "value": 0.7, "unit": "%"}, {"measurement": "Activity", "setting": "[19]", "value": 100, "unit": "%"}]}
